Source: PubChem BioAssay (Broad Institute)
In the library only some 2.8% were active in any assay of this set; here they are far more common.
CAL PDZ FP-1 – human CAL PDZ-peptide interaction inhibition; hit rate 0.02% among 330,000; Q9HD26; inhibition, % at 20 µM; purified CAL PDZ, TMR-peptide fluorescence polarization, 1 h;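 active means highest replicate inhibition of at least 40%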
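Assay system – tagged CAL PDZ protein CerCALP, purified · Timing – 1 h at RT · Compound – single point, 20 µM · Measured by – fluorescence polarization from S- and P-plane intensities, G-factor corrected · Evaluation – inhibition from polarization loss · Probe or stimulus – TMR reporter peptide T*-PRC34 · Buffer or medium – pH 7.4 phosphate-saline buffer, reducing agent, detergent, IgG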
CAL PDZ FP-2 – inhibitors of human CAL PDZ peptide binding; Q9HD26; purified CAL PDZ, TMR-peptide fluorescence polarization, 1 h; inhibition, % at 24.9 µM; hit rate 0.92% among 300,000; AID 602252;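 active means mean inhibition of at least 30% with at least half of replicates also reaching 30%; inconclusive means no clear call, values can overlap the other calls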
SR-BI HDL uptake – blocks mouse SR-BI lipid uptake from DiI-HDL; ldlA[mSR-BI] CHO cells, DiI-HDL uptake fluorescence, 3 h; inhibition, % at 12.5 µM; hit rate 0.96% among 320,000;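 active means mean replicate inhibition of at least 70% and a set share of replicates each scoring 70 or more; inconclusive means meets just one of the two criteria; inactive means fails both criteria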
Target sequence (Q61009 whole entry, looked up): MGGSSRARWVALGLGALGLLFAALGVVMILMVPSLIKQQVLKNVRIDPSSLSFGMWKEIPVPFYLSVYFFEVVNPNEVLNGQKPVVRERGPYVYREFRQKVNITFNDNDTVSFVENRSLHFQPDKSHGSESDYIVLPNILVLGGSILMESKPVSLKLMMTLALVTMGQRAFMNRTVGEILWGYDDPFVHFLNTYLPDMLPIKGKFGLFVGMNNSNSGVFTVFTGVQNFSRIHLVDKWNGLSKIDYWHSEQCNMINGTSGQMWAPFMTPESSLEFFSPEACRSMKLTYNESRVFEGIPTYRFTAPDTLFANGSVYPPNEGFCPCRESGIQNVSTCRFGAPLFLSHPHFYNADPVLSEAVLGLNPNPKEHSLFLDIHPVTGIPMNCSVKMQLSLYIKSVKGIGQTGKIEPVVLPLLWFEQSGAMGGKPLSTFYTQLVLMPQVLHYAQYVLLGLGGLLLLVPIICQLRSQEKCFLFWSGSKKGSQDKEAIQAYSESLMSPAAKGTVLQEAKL
dFosB act – mouse delta FosB homodimer activation; activation, % at 25 µM; P13346; purified delta FosB, TAMRA-CDK5 oligo fluorescence polarization; percent of positive-control signal above neutral wells; hit rate 0.99% among 340,000; AID 493131;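 active means mean activation above about 17%, with every replicate also reaching it, limit read from the data, passing the limit was not always enough; inconclusive means only one of the two conditions met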
SR-BI uptake up – activators of SR-BI mediated HDL lipid uptake; hit rate 0.096% among 320,000; activation, % at 12.5 µM; CHO ldlA[mSR-BI] cells, DiI-HDL uptake fluorescence, 3 h; 100 = double the neutral-control signal; AID 504775;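 active means mean replicate activation of at least 60% and every replicate at or above 60%; inconclusive means mean or all-replicate condition met, but not both; inactive means mean below 60% and not all replicates reaching 60%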
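Material: SR-BI-overexpressing, LDLR-lacking CHO cells; schedule: compound exposure 3 h, 37 °C; reagent: DiI-labelled HDL at 10 µg/mL final; technique: bottom-read fluorescence, 550/595 nm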
Large screens that a line does not name were inactive.

COc1cc(/C=C(/Sc2nnc(-c3ccc(F)cc3)o2)C(=O)O)ccc1OC(F)F	none
C=C(C)CCC(C)N1CCC(n2nccc2NC(=O)CCCc2ccccc2)CC1 (centres undefined)	CAL PDZ FP-2 42
Cc1cc(C)c2nc(NNC(=O)c3ccc(S(=O)(=O)N4CCCC(C)C4)cc3)sc2c1 (centres undefined)	SR-BI HDL uptake 115.3
CN(C)CCCN(C(=O)COc1ccc(Cl)cc1)c1nc2cc3c(cc2s1)OCO3	dFosB act 39
O=C(N[C@@H](Cc1c[nH]c2ccccc12)C(=O)O)C1CCN(S(=O)(=O)c2ccc(Cl)cc2)CC1	CAL PDZ FP-2 32.2
COc1cc(OC)cc(C(=O)Nc2cc(C)nn2-c2ccccc2)c1	none
COc1ccccc1Oc1coc2cc(OC(=O)N3CCOCC3)ccc2c1=O	CAL PDZ FP-1 101.9
COc1ccc(OC)c(/C=C2\NC(=O)NC2=O)c1	CAL PDZ FP-2 44.8
CCS(=O)(=O)N1N=C(c2ccc(NS(C)(=O)=O)cc2)CC1c1ccccc1 (centres undefined)	dFosB act 46
C/C(=N\NC(=O)c1nnn(-c2nonc2N)c1-c1ccc2c(c1)OCO2)c1ccc(F)cc1	none
CC1CCN(C(=O)COC(=O)c2cc([N+](=O)[O-])ccc2N2CCOCC2)CC1	none
CCCCOc1cccc(C2/C(=C(/O)c3ccc4c(c3)CC(C)O4)C(=O)C(=O)N2CCN2CCOCC2)c1 (centres undefined)	none (no result: CAL PDZ FP-2)
COc1ccc(NC(=O)CC#N)cc1OC	CAL PDZ FP-2 30 (no result: CAL PDZ FP-1)
COc1cccc(CN2CC(C(=O)NCCCc3ccc(C)cc3)CCC2=O)c1 (centres undefined)	CAL PDZ FP-2 100.0
O=C(Nc1ccc(Cl)cc1)[C@@H]1[C@@H]2C(=O)N(c3ccc4ccccc4c3)C(=O)[C@@H]2[C@H]2C=CC=NN21	SR-BI HDL uptake 76.4 (no result: CAL PDZ FP-2)
O=C(Nc1ccc2c(c1)CCC2)c1ccccc1Br	none
Cc1cc(=O)n(C(C)c2ccccc2)n1C(C)c1ccccc1 (centres undefined)	none
CCOC(=O)N1CCc2cc(OC)c(OC)c3c2c1cc1cc(OC)c(OC)cc13	SR-BI HDL uptake 86.3
FC(F)(F)c1cnc(COc2cc(Cl)cc(Cl)c2)c(Cl)c1	none
Cc1ccc(Nc2c([N+](=O)[O-])cc(C(=O)N3CC(=O)Nc4ccccc43)cc2[N+](=O)[O-])c(C)c1	SR-BI HDL uptake 75
CC1CC2(C)Oc3ccccc3C3OCC1(CO)C(C)C32 (centres undefined)	none
O=C(NC(=S)Nn1cnnc1)c1ccccc1Br	CAL PDZ FP-2 52.9
COc1ccccc1-c1cc(C(=O)NC(C)C)no1	none (no result: CAL PDZ FP-2)
Cc1ccc(/C=N/NC(=O)c2nnn(-c3nonc3N)c2C(C)C)s1	none
Cc1ccc(-n2nnnc2SCC(=O)Nc2ccc3c(c2)OCCO3)cc1C	none
O=C(CN(c1cccc(Cl)c1)S(=O)(=O)c1ccc(Cl)cc1)NCc1ccccn1	SR-BI HDL uptake 82.5
COC(=O)c1sc(NC(=O)c2ccc3c(c2)OCO3)c(C#N)c1C	none (no result: CAL PDZ FP-2)
O=C(COC(=O)c1ccc[nH]c1=O)Nc1cc(S(=O)(=O)N2CCCCCC2)ccc1Cl	none
CCCCS(=O)(=O)N1CCCC(C(=O)Oc2ccccc2)C1 (centres undefined)	CAL PDZ FP-2 65.6 (no result: CAL PDZ FP-1)
CCOC(=O)/C=C/C(=O)Nc1ccc(Oc2ccccc2)cc1	none
Nc1nc(NCCCN2CCOCC2)nc(Nc2cccc(Cl)c2)c1[N+](=O)[O-]	dFosB act 63.3
CCCn1nc(NS(=O)(=O)c2ccccc2)c2cc3ccccc3nc21	CAL PDZ FP-2 58
CN1CCN(NC(=O)c2cc(S(=O)(=O)Nc3ccc(Cl)cc3)ccc2Cl)CC1	none
O=C(Cn1nc(Cc2cccnc2)c2ccccc2c1=O)Nc1cc(F)ccc1F	CAL PDZ FP-2 65.8
O=C(CSc1nnc(-c2cccc(F)c2)o1)NC1CCCC1	none
CN(C)c1ccc(/C=N\Nc2nc(-c3ccccc3)cc(=O)[nH]2)cc1	CAL PDZ FP-2 70.6
COc1ccc(CNC(=O)c2cc(-c3ccncc3)nc3c(C)cc(C)cc23)cc1OC	SR-BI HDL uptake 72
Cc1ccc(-n2nnc3c(=O)n(CC(N)=O)cnc32)cc1	none
Cc1c(C(=O)c2ccc(Cl)c(Cl)c2)cnc2cc3c(cc12)OCO3	SR-BI uptake up 68.6
COc1cc(-c2nnc(SCC(=O)O)n2-c2ccccc2)cc(OC)c1OC	CAL PDZ FP-2 68.9 (no result: CAL PDZ FP-1, SR-BI HDL uptake, SR-BI uptake up)
CS(=O)(=O)Nc1ccc(C2=NN(S(C)(=O)=O)C(c3ccccc3)C2)cc1 (centres undefined)	none
O=C1NC(Cc2c[nH]c3ccccc23)C(=O)N1Cc1ccc(CN2C(=O)NC(Cc3c[nH]c4ccccc34)C2=O)cc1 (centres undefined)	none
Cc1ccc(N2CC(C(=O)NC3=NCCS3)CC2=O)cc1C (centres undefined)	none
CCOC(=O)C(=Cc1ccc(-c2ccsc2C(=O)OC)o1)C(=O)OCC	SR-BI HDL uptake 75.8
O=C(CSc1nnc(NC2CCCCC2)s1)Nc1ccc2c(c1)C(=O)c1ccccc1C2=O	SR-BI HDL uptake 73
O=C(Nc1nnc(Cc2ccccc2)s1)c1ccco1	none
CCn1c(C)c(C)c2cc(C(=O)Nc3cccc(Cl)c3)ccc21	SR-BI HDL uptake 101.5
CC(NC(=O)C(=O)NCCc1c[nH]c2ccccc12)c1ccccc1 (centres undefined)	none (no result: CAL PDZ FP-1)
O=C(NNC(=O)c1cc2ccccc2cc1O)c1cccs1	SR-BI HDL uptake 115
Cc1ccc(C)c(N2CCN(C(=O)CCc3nc(-c4ccccc4Br)no3)CC2)c1	none (no result: CAL PDZ FP-2)
CC(O)[C@H]1CNCCN1CCc1cccc(F)c1 (some centres undefined)	none
COc1ccccc1NC(=O)c1ccc(NC(=O)c2cc3c(s2)CCC3)cc1	SR-BI HDL uptake 72.5
Nc1ncnc2c1ncn2[C@@H]1O[C@H](CNCc2ccccc2OCc2ccc(Cl)cc2Cl)[C@@H](O)[C@H]1O	none
CN(CCc1ccccc1)C(=O)c1ccc(NC(=O)Cc2cccc(NC(=O)C3CCN(C(=O)c4ccccc4)CC3)c2)cc1	none
CCN1C(c2ccccc2)=C(c2ccccc2)S/C1=C/C=C1\SC(=S)N(C)C1=O	CAL PDZ FP-2 36.1
CC(C)(C)OC(=O)N[C@@H](COCc1ccccc1)C(=O)N[C@@H](CO)[C@H](O)[C@@H]1C[C@@H]1C(=O)NC1CCCCC1	none
CCOC(=O)/C(=C/C=C1\Sc2cc(OCC)c(OCC)cc2N1CC)C(C)=O	SR-BI HDL uptake 78
Cc1ccc(NC(=O)/C(C#N)=C/c2cn(CC(=O)NCc3ccco3)c3ccccc23)cc1C	dFosB act 60.3 (no result: CAL PDZ FP-1)
COc1ccc(CCNCc2cc3ccc(C)cc3[nH]c2=O)cc1OC	none
CCOc1cc(C(=O)N=c2sccn2C)ccc1OC(F)F	none
COc1ccc2c(c1)C1NC(=S)NC(C)(O2)C1C(=O)Nc1ccc(Cl)cc1 (centres undefined)	SR-BI HDL uptake 80
